Bioassay records (PubChem BioAssay)
PDI turbidity = PDI (human) enzyme inhibition | P07237 | PDI insulin aggregation turbidity, A650, 90 min | inhibition, % at 10 µM | 350,000 tested, 0.052% active | AID 588391;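 active = mean inhibition across replicates of 30% or more, whatever share of single replicates reach that level; inconclusive = mean inhibition below 30% while every single replicate reaches 30%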
Target sequence (P07237 whole entry, looked up): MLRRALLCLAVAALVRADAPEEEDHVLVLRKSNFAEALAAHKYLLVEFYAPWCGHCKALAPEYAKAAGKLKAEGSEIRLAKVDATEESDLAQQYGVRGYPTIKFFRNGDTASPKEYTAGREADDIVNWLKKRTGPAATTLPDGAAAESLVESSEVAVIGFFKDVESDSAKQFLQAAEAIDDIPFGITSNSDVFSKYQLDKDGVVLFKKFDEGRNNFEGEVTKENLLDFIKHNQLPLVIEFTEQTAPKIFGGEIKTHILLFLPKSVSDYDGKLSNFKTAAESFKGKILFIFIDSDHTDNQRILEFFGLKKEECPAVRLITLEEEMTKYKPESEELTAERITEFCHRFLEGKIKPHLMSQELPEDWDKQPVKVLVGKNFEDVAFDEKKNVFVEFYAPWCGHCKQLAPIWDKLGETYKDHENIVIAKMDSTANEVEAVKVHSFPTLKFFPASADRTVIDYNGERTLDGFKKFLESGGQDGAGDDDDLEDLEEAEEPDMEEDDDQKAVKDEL
ERp5 inh = blocks human ERp5 reductase activity on insulin; 350,000 tested, 0.05% active; ERp5 insulin aggregation, absorbance 650 nm, 90 min; AID 651711; inhibition, % at 9.99 µM; Q15084;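 active = mean replicate inhibition above about 25%, with every replicate also reaching it, limit read from the data, passing the limit was not always enough; inconclusive = only one of those two criteria met; inactive = neither criterion met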
VIM-2 inhibitor = inhibitors of Pseudomonas aeruginosa VIM-2 metallo-beta-lactamase | purified VIM-2, nitrocefin hydrolysis, epi-absorbance fluorescence | inhibition, % at 5.6 µM | 290,000 tested, 0.89% active | AID 1527;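 active = inhibition above the mean of all tested compounds plus 3 SD, cutoff set per screening run, cut at about 7.5% in these data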;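 note: red hydrolysis product quenches plate fluorescence so inhibitors raise well fluorescence; 0% = enzyme with DMSO and 100% = DMSO without enzyme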
PglD DTNB = inhibitors of Campylobacter jejuni PglD acetyltransferase; AID 602405; purified PglD enzyme, DTNB colorimetric CoA detection; 360,000 tested, 0.098% active; inhibition, % at 12.5 µM; in the data active = inhibition above about 16%, passing the limit was not always enough; inconclusive = no clear call, values can overlap the other calls
PvdQ inh = blocks Pseudomonas aeruginosa PvdQ acylase activity | purified PvdQ acylase, fluorescence plate reader | inhibition, % at 10 µM | 340,000 tested, 0.063% active | AID 488965; in the data active = inhibition above about 30%, passing the limit was not always enough; inconclusive = no clear call, values can overlap the other calls;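 note: 0% = vehicle neutral wells and 100% = reference inhibitor wells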
IMP-1 inh = inhibitors of Pseudomonas aeruginosa IMP-1 metallo-beta-lactamase; purified IMP-1, nitrocefin hydrolysis, epi-absorbance fluorescence; inhibition, % at 5.6 µM; 290,000 tested, 0.45% active;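 active = inhibition above the mean plus 3 SD of all compounds in the same screening run, cut at about 4.5% in these data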;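 note: 0% = IMP-1 with DMSO and 100% = DMSO wells lacking enzyme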
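system = purified recombinant IMP-1 beta-lactamase | amount = 0.2 nM IMP-1, as dispensed | medium = HEPES buffer pH 7.1 with ZnSO4 and Brij 35 | times = 25 °C, 15 min preincubation, 25 min reaction | detection = plate fluorescence quenching by hydrolysis product, ex 480/em 530 nm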
Numbers without * were called inactive; ? = inconclusive; · = not tested or not shown. Only some compounds are listed: those with a hit (about 1% of all), similar ones and a draw of the others.

SMILES	PDI turbidity	ERp5 inh	VIM-2 inhibitor	PglD DTNB	PvdQ inh	IMP-1 inh
Nc1nc(-c2ccc3c(c2)OCCO3)c(CC(=O)O)s1	-3	7	2	-4	-15	9.9*
COc1ccc(NC(=O)N(C)C[C@@H]2Oc3ccc(NC(=O)Nc4ccc5c(c4)OCO5)cc3CC(=O)N([C@@H](C)CO)C[C@H]2C)cc1	·	·	·	0	·	·
COc1cccc(CNC(=O)Cc2ccc(-c3ccccc3)cc2)c1	6	-2	-1	-2	-17	19*
CCOC(=O)N1CCN(C(=S)NC(=O)c2ccc(Br)cc2)CC1	3	-1	-1	·	0	-3
CC(=O)COc1ccc2c3c(c(=O)oc2c1C)CCCCC3	1	·	-6	2	-22	-1
C[C@@H]1CN([C@@H](C)CO)C(=O)c2cc(C3=CCCC3)cnc2O[C@H]1CN(C)C(=O)C1CCC1	·	0	·	-1	·	·
COc1ccc2c(c1)c(/C=C/c1cc[n+](C)cc1)cn2C	15	7	9.7*	5	-11	-1
CCOc1c(Cl)cc(CNC(C)(C)CC(C)(C)C)cc1OC	35*	·	-6	·	-6	-4
O=C(COc1ccc2c3c(c(=O)oc2c1)CCC3)N1CCCCC1	-44	3	12*	2	1	-2
Cc1ccccc1C(=O)NC1CCN(C(=O)NC2CCCCC2)CC1	-2	3	0	2	-8	-2
C[C@H](CO)N1C[C@H](C)[C@H](CN(C)Cc2ccc(C(=O)O)cc2)Oc2ccc(NS(=O)(=O)c3ccccc3)cc2CC1=O	·	8	·	·	·	·
C=CCn1c(SCC(=O)NCCCC)nc2scc(-c3ccco3)c2c1=O	-2	·	2	0	19	7.9*
CCCCC(=O)N(Cc1ccc(-c2ccccc2-c2nn[nH]n2)cc1)[C@H](C(=O)O)C(C)C	·	·	-3	·	·	11*
CC(=O)Nc1ccc2c(CN3C(=O)NC(C)(c4ccc(C)cc4)C3=O)cc(=O)oc2c1 (stereo unspecified)	1	2	-1	·	-6	-2
COC(=O)C1C2CC3c4[nH]c5cc(OC)ccc5c4CCN3CC2CC(OC(=O)CC(C)=O)C1OC (stereo unspecified)	7	-1	·	·	-6	·
Cc1cc(C)cc(Nc2cc(C)nc3nc(C)nn23)c1	·	-2	22*	1	-3	-2
Cc1nn(-c2ccccc2)c(OC(=O)c2cccs2)c1S(=O)(=O)c1ccc([N+](=O)[O-])cc1	2	·	-1	-1	5	4.8*
CCN(CC)C(=O)CSc1nc2ccc(NC(=O)CSc3nnc(N)s3)cc2s1	0	·	-3	-1	8	-2
CNC(=O)C[C@@H]1CC[C@@H]2[C@H](COC[C@@H](O)CN2C(=O)Nc2cccc(OC)c2)O1	·	5	·	1	·	·
C[C@H](CO)N1C[C@H](C)[C@@H](CN(C)CC2CC2)OCCCC[C@H](C)Oc2ccc(NS(=O)(=O)c3ccc(Cl)cc3)cc2C1=O	·	-5	·	2	·	·
COc1ccccc1S(=O)(=O)N[C@H]1CC[C@@H](CC(=O)N2CCOCC2)O[C@@H]1CO	·	2	·	-1	·	·
CCc1ccccc1NC(=O)CCS(=O)(=O)c1ccc(OC)cc1	-29	4	-2	0	-9	37*
O=C(Cc1ccc(-c2ccccc2)cc1)Nc1ccccn1	-47	4	-2	-2	-6	34*
COc1cc(S(=O)(=O)NC(Cc2c[nH]c3ccccc23)C(=O)O)ccc1NC(C)=O (stereo unspecified)	-4	0	-1	9	-16	5.9*
CC1OC(Oc2c(-c3cc(O)c(O)c(O)c3)oc3cc(O)cc(O)c3c2=O)C(O)C(O)C1O (stereo unspecified)	·	5	0	1	-15	-3
SMILES	PDI turbidity	ERp5 inh	VIM-2 inhibitor	PglD DTNB	PvdQ inh	IMP-1 inh
Cc1cc(Nc2cccc(C)c2C)n2nc(C)nc2n1	·	-1	10*	2	0	0
Cc1nc2sc3c(=O)[nH]nnc3c2c(C)c1Br	21	0	11*	-2	4	0
COCCCn1c(-c2ccccc2Cl)n[nH]c1=S	1	·	10*	3	-2	-1
CSCC[C@H](NC(=O)C1CCN(S(=O)(=O)c2ccc(C)cc2)CC1)C(=O)NCc1ccco1	2	·	-2	-3	12	5.9*
CCC1=Nc2ccccc2-c2nnc(SC)nc2O1	-5	·	10*	0	-2	-2
CCNc1nc(NCC)nc(OCCOC(=O)c2ccccc2)n1	-5	·	1	1	3	-1
CCn1cc(C(=O)Nc2ncccc2O)c(=O)c2cc(F)c(N3CCN(C(=O)c4ccco4)CC3)cc21	-3	0	1	3	-7	8.0*
O=C(COc1ccc2c3c(c(=O)oc2c1)CCC3)NCCCN1CCCC1=O	-14	-4	11*	4	-4	0
COc1cccc(NC(=O)N2C[C@@H](O)COC[C@@H]3O[C@@H](CC(=O)NCCCN4CCOCC4)CC[C@H]32)c1	·	·	·	3	·	·
CCOC(=O)c1cnc(-n2nc(C)cc2C)nc1NC	0	·	8.1*	5	2	-4
C[C@H](CO)N1C[C@H](C)[C@H](CN(C)C(=O)Cc2cccnc2)Oc2cc(C3=CCCCC3)ccc2S1(=O)=O	·	20	·	2	·	·
COCC(=O)Nc1ccc2c(c1)OC[C@@H](C)N(C(=O)Cc1ccccn1)C[C@H](C)[C@H](OC)CN(C)C2=O	·	-2	·	1	·	·
Cc1nc(N(C)C)c2sc(=S)n(C)c2n1	·	7	7.9*	3	-4	-2
CCCCNS(=O)(=O)c1ccc(OC)c(Cl)c1Cl	-8	·	-4	-7	10	-3
COc1ccc(NC(=O)c2cc(-c3ccc(F)cc3OC(C)C)n[nH]2)cn1	13	2	·	8	·	·
CCN(CC(=O)NCc1ccc(F)cc1)Cc1cc(=O)n2ccsc2n1	10	-3	-4	0	-7	7.6*
CCN(CC)CCCNc1cc(C)c(C#N)c2nc3ccccc3n12	-2	-2	·	-6	·	·
CN(C)c1ccc(C(=S)N2CCCCCC2)cc1	-14	·	-2	0	20	5.5*
CC(C)Oc1ccc2c3c(c(=O)oc2c1)CCC3	-4	·	8.6*	-1	-11	-2
CC(=O)N1N=C(c2ccc(C)cc2)CC1c1ccco1 (stereo unspecified)	5	2	4	9	-12	-1
O=C(NC1CCCCC1)N1CC(=O)N2[C@H](CO)[C@H](c3ccc(/C=C/c4ccccc4)cc3)[C@H]2C1	·	-3	·	·	·	·
CCn1cc(C(=O)NCCN(C)C)c(=O)c2cc(F)c(N3CCN(C)CC3)cc21	1	-1	12*	2	18	-2
